Compounds with a hit are over-represented: about 3% of the library has one in this group of screens.
Measles CPE – compounds protecting cells from measles virus cytopathic effect, primary screen, measles RdRp inhibitor project, single point, MLSMR library, absorbance | protection (pct of control), % at 4 µM | Measles virus-infected cells, CPE protection | actives 1.5% (n = 140,000); in the data active means protection mostly above about 24%, no sharp cut-off; inactive means mostly below about 26%
Yeast life ext – compounds extending yeast replicative lifespan, primary screen, S. cerevisiae, OD615; S. cerevisiae growth with nicotinamide; deaD strain in restrictive glucose medium; AID 775, 2007; actives 0.68% (n = 130,000); inhibition of the nicotinamide effect, % at 10 µM;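 active means inhibition above a set limit, placed 3 SD over the median of all compounds, cut at about 26% in these data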;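 further: 0% = nicotinamide-treated wells and 100% = cells grown without nicotinamide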
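Test system – modified budding yeast, DeaD strain · Compound – single dose 10 µM compound, 0.25% DMSO · Times – culture preincubation 4 h, compound exposure 48 h, both 30 °C · Detection – optical density (absorbance) at 615 nm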
SDO1 yeast rescue – growth rescue of sdo1-depleted yeast, primary screen, S. cerevisiae, bone marrow failure model; S. cerevisiae sdo1-depleted JHY4D growth rescue, OD600 30 h; stronger effect = higher value; pdr5 snq2 efflux-pump mutant strain; AID 817, 2007; actives 0.21% (n = 140,000); z-score at 10 µM;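 active means z-score above 3 at both the 24 hr and the 30 hr optical density reads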;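 further: z-score against mean and SD of all compound wells on the same plate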
sEH inh – soluble epoxide hydrolase inhibitors, primary screen, biochemical, human sEH | actives 0.34% (n = 91,000) | AID 707, 2007 | recombinant human sEH enzymatic activity assay | inhibition, % at 2 µM; in the data active means inhibition above about 80%
Yeast growth inh – growth inhibitors of yeast BB579 in restrictive medium, primary screen, yeast lifespan-shortening project, S. cerevisiae. actives 0.51% (n = 140,000). OD615, 48 h. inhibition, % at 10 µM. AID 804, 2007;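 active means inhibition above a set limit, 3 SD over the mean compound inhibition, cut at about 44% in these data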
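Detection: OD615 turbidity measurement; Material: Saccharomyces cerevisiae DeaD strain BB579, replicative lifespan model yeast; Timing: 48 h exposure, 30 °C; Doses: single 10 µM dose; Medium: CSMM-D restrictive synthetic medium containing dextrose (glucose); Controls: amphotericin B at 10 µg/mL as positive control.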
sEH activator – soluble epoxide hydrolase activators, primary screen, biochemical, human sEH | Bifunctional epoxide hydrolase 2 (Homo sapiens), P34913 | purified human sEH enzymatic activity, activator screen | activation, % at 2 µM | actives 0.04% (n = 91,000); in the data active means activation above about 37%
* marks the source's active call; other numbers are inactive results.

`O=C1CCC2(C(=O)O)Sc3ccccc3N12` (stereo not drawn) gave Measles CPE 4.7, Yeast life ext -3.0, SDO1 yeast rescue 0.95, sEH inh -3.6, Yeast growth inh -35.1 and sEH activator 6.4.
Cc1ccc(C(=O)CSc2nnc(-c3ccccc3)o2)cc1 was read as Measles CPE 19.3, SDO1 yeast rescue 0.44, sEH inh -4.8, Yeast growth inh -37.9 and sEH activator 2.9.
C/C(=N\NC(=O)c1cccc(F)c1)c1ccc(Br)s1 was read as Measles CPE 3.1, Yeast life ext -13.4, SDO1 yeast rescue -0.6, sEH inh 37.9, Yeast growth inh -31.9 and sEH activator -39.1.
`c1ccc(-n2c(-c3ccco3)nnc2-c2ccco2)cc1` gave Measles CPE -0.2, Yeast life ext -9.4, SDO1 yeast rescue 0.45, sEH inh -6.5, Yeast growth inh 47.5* and sEH activator 4.1.
COc1ccc(-c2nc3cc(NC(=O)Cc4ccc(OC)c(OC)c4)ccc3o2)cc1 was read as Measles CPE 4.1, Yeast life ext -25.2, SDO1 yeast rescue 1.4, sEH inh 80.1*, Yeast growth inh -35.4 and sEH activator -80.4.
Screening CCOC(=O)c1sc(=S)n(-c2cc(F)ccc2F)c1N returned Measles CPE 2.2, Yeast life ext -9.9, SDO1 yeast rescue 1.71 and Yeast growth inh 45.2*.
O=C(OC[C@@H]1CCCN2CCCC[C@H]12)c1cc2ccccc2oc1=O was read as Measles CPE 16.5, Yeast life ext -2.8, SDO1 yeast rescue 1.7 and Yeast growth inh -20.5.
Screening O=C(N/N=C\c1cc(Cl)ccc1O)c1ccc(S(=O)(=O)N2CCCCC2)cc1 returned Measles CPE 1.6, Yeast life ext 1.6, SDO1 yeast rescue 0.27 and Yeast growth inh -29.3.
Screening COc1nc(Cl)cn(-c2ccc(C)cc2)c1=O returned Measles CPE 1.8, Yeast life ext 10.2, SDO1 yeast rescue -1.09 and Yeast growth inh -17.6.
`COc1ccccc1C1C(C#N)=C(N)N(c2cccnc2)C2=C1C(=O)CC(C)(C)C2` (stereo not drawn) gave Measles CPE 7.8, Yeast life ext -2.8, SDO1 yeast rescue -0.21, sEH inh -6.1, Yeast growth inh -37.4 and sEH activator 5.3.
`COc1ccccc1NS(=O)(=O)c1cccc(C(=O)NN)c1` gave Measles CPE 3.9, Yeast life ext -24.5, SDO1 yeast rescue 1.07, sEH inh 94.3*, Yeast growth inh 0.6 and sEH activator -94.2.
Screening Cc1cc(C(=O)NN=C2C3CC4CC(C3)CC2C4)c2ccccc2n1 returned Measles CPE 0.4, Yeast life ext -5.3, SDO1 yeast rescue 0.68, sEH inh -16.4, Yeast growth inh -23.0 and sEH activator 14.1.
Screening Cc1cc(NCCN2CCOCC2)n2ncc(-c3ccccc3)c2n1 returned Measles CPE 5.0, Yeast life ext 42.4*, SDO1 yeast rescue -0.21, sEH inh -5.7, Yeast growth inh 13.0 and sEH activator 7.5.
Screening C/C=C/C(=O)OCC(=O)Nc1nc2ccc(C)cc2s1 returned Measles CPE 4.8, Yeast life ext 49.4*, SDO1 yeast rescue 0.06, sEH inh -3.3, Yeast growth inh -18.6 and sEH activator 1.4.
`Cc1ccc(-c2nc(N)sc2CC(=O)OCC(=O)NC2CCCC(C)C2C)cc1` (stereo not drawn) gave Measles CPE 26.4*, Yeast life ext -2.6, SDO1 yeast rescue 0.47 and Yeast growth inh -17.2.
For COc1ccccc1-n1c(CNc2ccc(F)cc2)nnc1SCC(=O)Nc1cc(C)on1 the results were Measles CPE 15.7, SDO1 yeast rescue 0.81, sEH inh 2.4, Yeast growth inh -19.9 and sEH activator -2.1.
O=C1NCCCC1C(=O)N/N=C/c1ccccc1 (stereo not drawn) was read as Measles CPE 2.7, Yeast life ext 1.4, SDO1 yeast rescue 0.04, sEH inh -6.6, Yeast growth inh -0.9 and sEH activator 4.5.
`CCCC(=O)Nc1cc(Cl)ccc1N1CCN(C(=O)CC)CC1` gave Measles CPE 6.0, Yeast life ext -14.2, SDO1 yeast rescue -0.64, sEH inh -9.4, Yeast growth inh -10.9 and sEH activator 12.2.
Cc1cccc(CSC2=CS(=O)(=O)c3ccccc3N2)c1 was read as Measles CPE 42.4*, Yeast life ext -13.6, SDO1 yeast rescue 0.14, sEH inh -0.6, Yeast growth inh -5.5 and sEH activator -1.4.
